Screening data: PubChem BioAssay, several laboratories
This is a sample that favours compounds with a hit; in the whole collection about 2.1% have one here.
SUMO1 PPI mod – SUMO1-SIM interaction modulation. P63165. SUMO1 binding to a labelled peptide, TR-FRET, 1 h. inhibition, % at 20 µM. hit rate 0.33% among 360,000; in the data active means inhibition above about 37%
Scp1 inh – blocks human Scp-1 phosphatase activity; Q9GZU7; AID 493091; inhibition, % at 20 µM; hit rate 0.88% among 340,000; Recombinant Scp1, phosphopeptide, malachite green phosphate absorbance;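 active means inhibition above about 50% at 20 µM, limit read from the data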;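 further: plate controls were DMSO wells with enzyme for no effect and wells lacking enzyme for full effect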
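Test system – truncated SCP-1 phosphatase (76-261aa) · Reagent – Phosphorylated 17-residue peptide substrate · Incubation – 45 min room-temperature reaction, 5 min colour, 30 min stabiliser · Detection – colorimetric phosphate reagent with accelerator and stabiliser, absorbance at 630 nm · Measure – % inhibition at 20 µM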
LMPTP block – blocks human LMPTP phosphatase; inhibition, % at 20 µM; hit rate 0.22% among 360,000; recombinant LMPTP-A, OMFP fluorogenic substrate, fluorescence intensity;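 active means compounds that cut the enzyme signal by at least half of the control window in the single-dose screen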;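 further: plate controls were DMSO wells with enzyme plus substrate for no effect and substrate without enzyme for full effect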
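Assay system: LMPTP-A phosphatase enzyme | Input: 0.625 nM enzyme | Also added: Fluorogenic phosphatase substrate OMFP at 400 µM final | Compound dosing: One test concentration per compound, 20 µM, with 3% DMSO overall | Schedule: 50 min enzyme reaction at room temperature, protected from light | Signal: Fluorescence intensity | Benchmarks: no-enzyme and uninhibited controls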
DNMT1 inh – blocks human DNA methyltransferase DNMT1 | DNMT1 molecular beacon, Hinp1I cleavage, fluorescence | hit rate 0.83% among 360,000 | inhibition (reported as % activation of signal), % at 10 µM | P26358; in the data active means inhibition above about 50%
GRK2 inh – blocks RNA aptamer binding to human GRK2; inhibition of aptamer binding, % at 10 µM; P25098; bead flow cytometry, FAM-aptamer displacement from GRK2; hit rate 0.59% among 330,000;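 active means inhibition of aptamer binding above 40%, roughly 3 SD of noise, on plates passing a quality check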;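 further: median bead fluorescence of bound FAM aptamer so fluorescent compounds give negative values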
Target sequence (P25098 whole entry, looked up): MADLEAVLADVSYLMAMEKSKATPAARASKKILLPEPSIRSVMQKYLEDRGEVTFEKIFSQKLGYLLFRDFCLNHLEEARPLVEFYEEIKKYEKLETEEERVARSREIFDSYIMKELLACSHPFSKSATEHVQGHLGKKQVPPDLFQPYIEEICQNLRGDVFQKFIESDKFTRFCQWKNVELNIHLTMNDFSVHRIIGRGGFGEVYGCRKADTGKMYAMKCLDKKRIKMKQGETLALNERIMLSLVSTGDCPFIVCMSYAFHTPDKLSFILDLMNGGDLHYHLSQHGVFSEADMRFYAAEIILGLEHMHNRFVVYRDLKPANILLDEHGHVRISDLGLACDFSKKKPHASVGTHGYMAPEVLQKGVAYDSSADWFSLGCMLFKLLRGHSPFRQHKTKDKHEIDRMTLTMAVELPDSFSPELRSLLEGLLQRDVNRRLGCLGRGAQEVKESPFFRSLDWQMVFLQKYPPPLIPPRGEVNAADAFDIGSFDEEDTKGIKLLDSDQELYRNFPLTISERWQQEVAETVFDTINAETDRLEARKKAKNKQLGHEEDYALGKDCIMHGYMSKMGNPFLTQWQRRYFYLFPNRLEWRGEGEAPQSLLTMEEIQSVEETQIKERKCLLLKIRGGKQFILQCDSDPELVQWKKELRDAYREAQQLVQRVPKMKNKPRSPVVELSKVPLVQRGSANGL
STEP inh – STEP (human) phosphatase inhibition; recombinant STEP, OMFP fluorogenic substrate, fluorescence; hit rate 0.25% among 360,000; inhibition, % at 20 µM; P54829;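 active means inhibition at 20 µM, scaled per plate between control wells, above about 37%, limit read from the data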;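 further: 0% = DMSO with enzyme and substrate and 100% = substrate only without enzyme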
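medium = Bis-Tris buffer pH 6.0, 2.5 mM DTT, 0.005% Tween 20 | test system = STEP (striatal-enriched tyrosine phosphatase) enzyme, cell-free | measure = normalized % inhibition | compound dosing = 20 µM, 1% DMSO | also added = 25 µM OMFP | schedule = reaction 20 min, ambient temperature | measured by = fluorescence read at 480 nm ex / 540 nm em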
Scp1 confirm – confirmation of human Scp-1 phosphatase inhibitors; shares compounds with Scp1 inh; AID 540281; inhibition, % at 20 µM; hit rate 61% among 2,500; recombinant SCP-1 catalytic domain, phosphate release, malachite green absorbance;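 further: plate controls were DMSO with enzyme for no effect and buffer wells lacking enzyme for full effect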
MG interference – counter-screen for Scp-1 inhibitors: colorimetric interference; AID 540313; 2,500 tested, under 10 active; apparent inhibition (interference), % at 20 µM; shares compounds with Scp1 inh; Colorimetric interference counterscreen, malachite green absorbance 630 nm;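 further: compounds added after enzyme reaction finished so only phosphate colour detection is probed; plate controls were DMSO wells with completed Scp-1 reaction for no effect and substrate wells lacking enzyme for full effect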
Scp-1 Tm shift – binds human Scp-1, shifting its melting temperature | shares compounds with Scp1 inh | Recombinant SCP1, Sypro Orange thermal shift Tm | thermal shift relative to vanadate control, % at 40 µM | hit rate 25% among 1,500;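 active means substances whose mean melting-temperature shift, as a percentage of the reference inhibitor's shift, reaches about 5.3%, limit read from the data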;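 further: 0% = Tm of DMSO wells and 100% = Tm with sodium orthovanadate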
DNMT1 confirm – confirmation of human DNMT1 inhibitors; shares compounds with DNMT1 inh; DNMT1 molecular beacon HinP1I cleavage, fluorescence; inhibition, % at 10 µM; hit rate 8% among 2,300; AID 602385;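 active means average inhibition of at least 30% in the single-concentration confirmation test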
DNMT1 interf – shows spectral interference in the DNMT1 beacon assay. AID 602387. DNMT1 molecular beacon spectral interference counterscreen, fluorescence 485/520. hit rate 1% among 2,300. activation (fluorescence interference), % at 10 µM. shares compounds with DNMT1 inh;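 active means activation of at least 30% at 10 µM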;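 further: DNMT1 catalytic domain with a HinP1I cleavage step and a FAM/dabcyl DNA beacon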
STEP conf – confirmation of human STEP phosphatase inhibitors. shares compounds with STEP inh. recombinant STEP, OMFP fluorogenic substrate, fluorescence. inhibition, % at 20 µM. hit rate 32% among 520. AID 623866; call rule not given here;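 further: 0% = enzyme with substrate plus DMSO and 100% = substrate without enzyme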
An asterisk follows results filed as active; / = not tested or not shown.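 How the source made its calls, unless noted: active means inhibition of at least 30% at 20 µM; inactive means the rest.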

SMILES	SUMO1 PPI mod	Scp1 inh	LMPTP block	DNMT1 inh	GRK2 inh	STEP inh	Scp1 confirm	MG interference	Scp-1 Tm shift	STEP conf	others
O=C(Cn1cnc2c(nnn2-c2ccccc2)c1=O)NCc1ccc(F)cc1	17	101*	34	30	0	77*	96*	3	-2	26
CS(=O)(=O)c1ccc(Cl)c(NC(=O)c2cc(S(=O)(=O)N3CCOCC3)ccc2N2CCCC2)c1	3	-1	0	2	0	-1	/	/	/	/
CC(=O)c1ccc(OCCOc2ccc([N+](=O)[O-])cc2)cc1	-20	-10	0	2	0	0	/	/	/	/
Cc1ccccc1OCc1nnc(SCC(=O)NCc2ccco2)n1C	0	-3	-1	4	1	-1	/	/	/	/
COc1cc(/C=N/NC(=O)c2ccccc2O)ccc1OCC(=O)Nc1ccccc1	11	63*	38	0	0	62*	70*	-11	-5	83*
CCC(=O)Nc1cc(C(=O)O)ccc1S(=O)(=O)c1ccc(C)cc1	7	67*	-1	63*	0	9	57*	-5	4	/	DNMT1 confirm=-1;DNMT1 interf=1
O=c1c(C=Nc2ccc(Cl)cc2)c[nH]n1-c1cccc(Cl)n1	-9	102*	62*	75*	0	79*	99*	0	-3	2	DNMT1 confirm=2;DNMT1 interf=-6
Cc1ccccc1Cn1ccc(NC(=O)CCSc2nc(-c3ccco3)cc(C(F)(F)F)n2)n1	4	-11	4	-5	1	6	/	/	/	/
Cc1cccc(NC(=O)c2nc[nH]c2C(=O)NCCCCNC(=O)c2[nH]cnc2C(=O)Nc2cccc(C)c2)c1	3	4	0	10	4	-4	/	/	/	/
O=C(Nc1nc2ccsc2c(=O)s1)c1ccc(Cl)cc1	-31	103*	54*	24	0	96*	72*	-10	5	0
O=C(O)c1ccc(/C=N/NC(=O)c2cc3c(ccc4ccccc43)o2)cc1	15	79*	67*	0	0	98*	71*	-9	1	7
O=C(N/N=C/c1ccc(Cl)c([N+](=O)[O-])c1)c1ccc2c(c1)OCCO2	80*	105*	89*	80*	/	94*	78*	-14	-12	46*	DNMT1 confirm=9;DNMT1 interf=-2
O=C(c1ccccc1)N1CCCc2ccccc21	-1	-6	-1	3	0	1	/	/	/	/
O=C(C=Cc1ccccc1)c1ccc([N+](=O)[O-])cc1	-37	-15	-1	5	/	1	/	/	/	/
FC(F)(F)c1ccc(Nc2nnnc3ccccc23)cc1	-8	73*	51*	-2	0	97*	62*	-13	-24	-8
COc1cccc(S(=O)(=O)N(C)C[C@H]2OCc3cnnn3CCCC(=O)N([C@@H](C)CO)C[C@@H]2C)c1	1	/	-3	5	/	3	/	/	/	/
O=C1COc2ccc(C(=O)COC(=O)/C=C/c3ccco3)cc2N1	-13	59*	16	57*	12	8	57*	-10	-14	/	DNMT1 confirm=5;DNMT1 interf=3
CCOc1cc(/C=N/N=C2/NC(=O)C(CC(=O)O)S2)ccc1OCc1ccc(Cl)cc1Cl (stereo not given)	12	75*	84*	8	3	64*	65*	-16	-2	13*
COC(=O)CCC(=O)OC1(C)C(=O)C2=CN(Cc3ccc(OC)cc3)C(c3ccc(OC)cc3)=CC2=C(Br)C1=O (stereo not given)	-15	-8	4	-8	10	6	/	/	/	/
CC1(OC(=O)c2ccc(Cl)nc2)C(=O)C=C2C=C3CCCN3C=C2C1=O (stereo not given)	15	65*	4	66*	4	10	16	-12	/	/	DNMT1 confirm=6;DNMT1 interf=4
NS(=O)(=O)c1ccc(CNC(=O)Cc2cccs2)cc1	2	83*	50*	52*	2	3	48*	-19	6.9*	/	DNMT1 confirm=5;DNMT1 interf=1
C[C@@H](CO)NC(=O)c1[nH]cnc1C(=O)Nc1cccc(Cl)c1	1	/	0	3	/	-4	/	/	/	/
O=C1NC(=S)N(C(=O)c2ccc(F)cc2)/C1=C/c1cccnc1	-18	95*	18	4	1	43*	56*	-17	3	14
CCN(c1ccccc1)S(=O)(=O)c1cc(C(=O)OC(C)C(=O)Nc2ccc3c(c2)OCCO3)ccc1C (stereo not given)	6	81*	23	29	10	41*	63*	-16	7.5*	59*
Cn1ncc2cc3c(Nc4ccc(Cl)cc4)cccc3nc21	-10	/	48	4	/	5	/	/	/	/
O=C(O)c1ccc(Nc2nc(-c3ccc([N+](=O)[O-])cc3)nc3ccccc23)cc1	-4	82*	63*	-4	0	89*	57*	-10	9.2*	15
CN(CCCn1ccc(NC(=O)OCc2ccccc2)nc1=O)CCc1ccccn1	1	/	-1	1	/	1	/	/	/	/
COC(=O)COc1ccc2oc(=O)cc(-c3cc4cccc(OC)c4o3)c2c1	40*	75*	61*	44	0	75*	56*	-27	-21	10
O=C(N/N=C/c1ccc(Br)s1)c1cccc([N+](=O)[O-])c1	31	99*	91*	71*	0	94*	76*	-14	1	56*	DNMT1 confirm=1;DNMT1 interf=0
CCN(c1ccccc1)S(=O)(=O)c1cc(C(=O)OCC(=O)c2c(N)n(C)c(=O)n(C)c2=O)ccc1C	19	62*	26	93*	/	46*	63*	-19	-4	70*	DNMT1 confirm=3;DNMT1 interf=1
